Results taken from ChEMBL document CHEMBL5584288, “Synthesis, biological evaluation and metadynamics simulations of novel N-methyl β-sheet breaker peptides as inhibitors of Alzheimer's β-amyloid fibrillogenesis” (RSC Med Chem, 2024).
Activity calls are given as the source filed them. The calls are words filed in the database; no cut-off is given here. Square brackets hold non-standard residues; d marks the D form. Peptide text beside a SMILES is read from it. Sar = CNCC(=O)O

Key:
[1] = target: Amyloid-beta precursor protein (Homo sapiens) (UniProt P05067); test: Inhibition of amyloid beta (1 to 42) (unknown origin) aggregation assessed as reduction in amyloid beta fibril formation at 200 uM incubated for 12 hrs by ThT-based fluorescence analysis
How it was run: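 Aβ1–42 (20 μM) incubated alone or with peptide (200 μM, tenfold molar excess) plus ThT (10 μM) in 20 mM Tris-HCl pH 7.4 at 20 °C. Real-time fluorescence (excitation 450 nm, emission 482 nm) recorded every 30 min for ~12 h. Intensity plotted against time. Three independent experiments.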

SH-SY5Y [2] = test: Cytotoxicity against human SH-SY5Y cells assessed as reduction in cell viability at 10 to 100 uM after 48 hrs by MTT assay; assay type: toxicity, cell-based; details: dose 10-100 µM
How it was run: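 Human SH-SY5Y neuroblastoma cells in DMEM with 10% FBS, penicillin/streptomycin, 37 °C, 5% CO2. Seeded at 1.5 × 10^4 per well, treated after 24 h, exposed 48 h. MTT 0.50 mg mL⁻¹ for 4 h at 37 °C, formazan dissolved in DMSO, absorbance 570 nm. Viability expressed as % mitochondrial redox activity of untreated control.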

[3] = Drug uptake in human SH-SY5Y cells at 100 uM by UHPLC-HR MS analysis; assay type: ADME, cell-based
How it was run: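 SH-SY5Y cells seeded at 2.0 × 10^6 per 100 mm dish, treated after 24 h with peptides (100 μM) in FBS-free medium. Cell pellets quenched and extracted, sonicated 5 min, centrifuged 3500 rpm at 0 °C for 10 min. Supernatant lyophilized, reconstituted in acetonitrile and analysed by UHPLC-HR TOF-MS/MS, with extracted ion chromatograms of protonated molecular ions.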

SH-SY5Y [4] = test: Cytoprotective activity against amyloid beta (25 to 35 residues)-induced toxicity in human SH-SY5Y cells assessed as increase in cell viability at 10 uM incubated for 24 hrs by MTT assay relative to control; assay type: functional
How it was run: (§1)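 SH-SY5Y cells seeded at 2.0 × 10^4 per well, after 24 h exposed to Aβ25–35 (100.0 μM; DMSO stock 12.5 mM) for 48 h, washed twice with PBS, then given test peptides for a further 24 h. MTT read-out as in cytotoxicity assay. Viability relative to untreated control cells. Mean ± SD of six measurements from three independent experiments.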

SH-SY5Y [5] = test: Cytoprotective activity against amyloid beta (25 to 35 residues)-induced toxicity in human SH-SY5Y cells assessed as increase in cell viability incubated for 24 hrs by MTT assay; assay type: functional, cell-based; details: dose 10-100 µM; how it was run: as §1
SH-SY5Y [6] = test: Cytoprotective activity against amyloid beta (25 to 35 residues)-induced toxicity in human SH-SY5Y cells assessed as increase in cell viability at 100 uM incubated for 24 hrs by MTT assay relative to control; assay type: functional; how it was run: as §1

Sequence of Amyloid-beta precursor protein (Homo sapiens) (P05067 whole entry): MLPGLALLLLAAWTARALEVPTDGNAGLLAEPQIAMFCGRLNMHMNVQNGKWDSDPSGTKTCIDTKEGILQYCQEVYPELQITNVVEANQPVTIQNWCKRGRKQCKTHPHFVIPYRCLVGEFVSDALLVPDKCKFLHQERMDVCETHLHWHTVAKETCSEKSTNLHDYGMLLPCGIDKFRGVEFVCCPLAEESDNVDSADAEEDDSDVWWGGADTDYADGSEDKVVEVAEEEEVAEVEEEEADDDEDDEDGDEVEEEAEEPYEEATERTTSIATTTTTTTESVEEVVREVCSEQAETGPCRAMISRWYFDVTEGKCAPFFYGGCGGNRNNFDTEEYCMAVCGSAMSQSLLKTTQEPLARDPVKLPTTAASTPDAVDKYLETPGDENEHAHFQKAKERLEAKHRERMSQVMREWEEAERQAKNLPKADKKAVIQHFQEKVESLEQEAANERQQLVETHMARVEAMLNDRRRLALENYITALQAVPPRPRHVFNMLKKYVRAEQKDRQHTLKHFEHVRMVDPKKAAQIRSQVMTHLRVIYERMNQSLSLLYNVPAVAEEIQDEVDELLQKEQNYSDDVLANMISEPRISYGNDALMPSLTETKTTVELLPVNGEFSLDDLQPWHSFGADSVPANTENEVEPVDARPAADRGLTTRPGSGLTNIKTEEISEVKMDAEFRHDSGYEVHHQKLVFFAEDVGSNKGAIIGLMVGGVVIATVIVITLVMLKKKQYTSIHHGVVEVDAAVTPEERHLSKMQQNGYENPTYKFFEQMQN

Row | inhibition [1] | Drug uptake [3] | Compound | Activity (SH-SY5Y [2]) | Activity (SH-SY5Y [4]) [%] | Activity (SH-SY5Y [5]) | Activity (SH-SY5Y [6]) [%]
1 | Active | Active | CC(=O)N[C@@H](CCCCN)C(=O)N(C)CC(=O)N[C@H](C(=O)N[C@@H](Cc1ccccc1)C(=O)N(C)CC(=O)N[C@@H](CCC(=O)O)C(N)=O)C(C)C (Ac-K[Sar]VF[Sar]E-NH2) | Non-Toxic | ~30 | Dose-Dependent Effect | –
2 | Active | – | CC(=O)N[C@@H](Cc1ccccc1)C(=O)N[C@@H](CCCCN)C(=O)N[C@@H](CCC(=O)O)C(=O)N(C)CC(=O)N(C)CC(=O)N[C@H](C(N)=O)C(C)C (Ac-FKE[Sar][Sar]V-NH2) | – | – | – | –

More lines, now with the values behind:

Row | Compound | inhibition [1] | Drug uptake [3] | Activity (SH-SY5Y [2]) | Activity (SH-SY5Y [4]) [%] | Activity (SH-SY5Y [5]) | Activity (SH-SY5Y [6]) [%]
3 | CC[C@H](C)[C@H](NC(C)=O)C(=O)N[C@H](C(=O)N(C)CC(=O)N[C@@H](CC(C)C)C(=O)N[C@@H](CCSC)C(=O)N[C@H](C(=O)NCC(=O)N(C)CC(=O)N[C@H](C(N)=O)C(C)C)C(C)C)[C@@H](C)CC | Active | – | – | – | – | –
4 | CC(=O)N[C@@H](CCCCN)C(=O)N(C)CC(=O)N[C@H](C(=O)N[C@@H](Cc1ccccc1)C(=O)N[C@@H](Cc1ccccc1)C(=O)N(C)CC(=O)N[C@@H](CCC(=O)O)C(N)=O)C(C)C (Ac-K[Sar]VFF[Sar]E-NH2) | Active | Active | Non-Toxic | – | Dose-Dependent Effect | 142.1
5 | Ac-LPFFD-NH2 | Active | – | Non-Toxic | – | Dose-Dependent Effect | 110.8
